Values after ≈ are worked out from the molar mass of the structure shown.
Key:
[1] = tested on: panel of Gram-positive and Gram-negative bacteria; assay: Antimicrobial activity against the whole panel; type: cell-based; conditions: for antimicrobial activity against the tested strains (in words): statement in text over the panel of strains; for MIC: read-out: MICs across the tested strains
[2] = tested on: P. aeruginosa (ATCC 27853); assay: MIC against P. aeruginosa; type: cell-based, Pseudomonas aeruginosa
[3] = Hemolytic activity; type: cell-based
[4] = tested on: ovarian cancer cells (C13); assay: Cytotoxicity toward ovarian cancer cells; type: cell-based
[5] = tested on: MRSA; assay: Fluorescence microscopy; type: cell-based, Staphylococcus aureus
[6] = tested on: E. coli; assay: Fluorescence microscopy; type: cell-based, Escherichia coli
In short: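 Test compound at 5 µg/mL applied to E. coli for 2 h, with untreated cells as controls. Cells stained with DAPI or with propidium iodide, a membrane-impermeant DNA intercalator that fluoresces red only when membranes are disrupted. Membrane damage assessed by fluorescence microscopy.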

[7] = tested on: MRSA; assay: Time-kill study, MRSA; type: cell-based, Staphylococcus aureus
[8] = tested on: E. coli; assay: Time-kill study, E. coli; type: cell-based, Escherichia coli
[9] = tested on: MRSA; assay: Drug resistance study; type: cell-based, Staphylococcus aureus; conditions: incubated at half of MIC overnight, after 14 passages
[10] = tested on: MRSA-induced lung inflammation; assay: Rat MRSA pneumonia model, lung pathology; type: in vivo
In short: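 Rats (n = 6 per group) inoculated intratracheally with 100 µL MRSA suspension. After 24 h (day 0), test compound 10 mg/kg given by intravenous tail-vein injection. Lung bacterial counts taken on days 3 and 5. Lung inflammation assessed by hematoxylin and eosin staining of lung tissue.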

[11] = tested on: Pseudomonas aeruginosa; conditions: cited from earlier work
[12] = even at 100 µg/mL, same experiment (Figure S2)

In the case of `CCCCCCCCCC(=O)N[C@@H](CCCCN)CN1CC(=O)N(CC)C1=O` [Compound 1, (S)-N-(6-Amino-1-(3-ethyl-2,4-dioxoimidazolidin-1-yl)hexan-2-yl)decanamide], the “antimicrobial activity against the tested strains (in words)” value (“antimicrobial activity” below) [1] is reported as “did not exhibit any activity”.
For `CCCCCCCCCCCCCCCC(=O)N[C@@H](CCCCN)CN1CC(=O)N(CC)C1=O` [Compound 4, (S)-N-(6-Amino-1-(3-ethyl-2,4-dioxoimidazolidin-1-yl)hexan-2-yl)palmitamide], the “activity toward P. aeruginosa (in words)” value [2] was “abolished”.
With `CCCCCCCCCC(=O)N[C@@H](CCCCN)CN1CC(=O)N(CCCC)C1=O` [Compound 5, (S)-N-(6-Amino-1-(3-butyl-2,4-dioxoimidazolidin-1-yl)hexan-2-yl)decanamide] the “antimicrobial activity” value [1] was “does not have any antimicrobial activity”.
With `CCCCCCCCCC(=O)N[C@@H](CCCCN)CN1CC(=O)N(C2CCCCC2)C1=O` [Compound 9, (S)-N-(6-Amino-1-(3-cyclohexyl-2,4-dioxoimidazolidin-1-yl)-hexan-2-yl)decanamide] the “antimicrobial activity” value [1] was “starts to show activity toward a few bacterial strains”.
In the case of `CCCCCCCCCC(=O)N[C@@H](CCCCN)CN1CC(=O)N(C23CC4CC(CC(C4)C2)C3)C1=O` [Compound 13, N-((S)-1-(3-((3R,5R,7R)-Adamantan-1-yl)-2,4-dioxoimidazolidin-1-yl)-6-aminohexan-2-yl)decanamide], the HC50 [3] is reported as 125 µg/mL and the “antimicrobial activity” value [1] is reported as “decent activity across the panel of bacteria”.
For `CCCCCCCCCCCC(=O)N[C@@H](CCCCN)CN1CC(=O)N(c2cccc(Cl)c2)C1=O` [Compound 22, (S)-N-(6-Amino-1-(3-(3-chlorophenyl)-2,4-dioxoimidazolidin-1-yl)hexan-2-yl)dodecanamide], the IC50 [4] was 90 µg/mL (≈ 177 µM), the MIC [1] was less than 1 µg/mL and the “membrane damage (DAPI and PI staining)” value ([5]; MRSA, 5 µg/mL, 2 h) was “damaged”. For the same molecule, the “membrane damage (DAPI and PI staining)” value ([6]; E. coli, 5 µg/mL, 2 h) was “damaged”, the “time to complete eradication” value ([7]; 2.0 µg/mL (4× MIC)) was 60 min and the “time to complete eradication” value ([7]; 25 µg/mL) was 10 min. The “time to complete eradication” value ([8]; 4.0 µg/mL (4× MIC)) was 60 min, the “time to complete eradication” value ([8]; 25 µg/mL) was 30 min and the “time to complete eradication” value ([8]; 50 µg/mL) was 30 min. For the same molecule, the “MIC after serial passage (resistance development)” value [9] was “remained virtually unchanged”, the “lung inflammation (H&E staining)” value ([10]; day 3) was “only mild inflammation was observed” and the “lung inflammation (H&E staining)” value ([10]; day 5) was “virtually matched normal conditions”.
For `CCCCCCCCCCCC(=O)N[C@@H](Cc1ccccc1)CN1CC(=O)N(c2cccc(Cl)c2)C1=O` [Compound 25, (S)-N-(1-(3-(3-Chlorophenyl)-2,4-dioxoimidazolidin-1-yl)-3-phenylpropan-2-yl)dodecanamide], the “antimicrobial activity” value [1] was “failed to show any antimicrobial activity”.
With `O=C1CN(/N=C/c2ccc([N+](=O)[O-])o2)C(=O)N1` [Compound 26, nitrofurantoin, reference compound] the “activity toward P. aeruginosa (in words)” value [2] was “failed to show any activity”, the MIC [1] was 6.25 to 25 µg/mL (≈ 26.2 to 105 µM) and the membrane-disruption activity [5, 12] was “did not show any membrane-disruption activity”. The membrane-disruption activity [6, 12] was “did not show any membrane-disruption activity” and the “not active up to (concentration)” value [11] was greater than 100 µg/mL.
For `CN[C@H](CC(C)C)C(=O)N[C@H]1C(=O)N[C@@H](CC(N)=O)C(=O)N[C@H]2C(=O)N[C@H]3C(=O)N[C@H](C(=O)N[C@H](C(=O)O)c4cc(O)cc(O)c4-c4cc3ccc4O)[C@H](O)c3ccc(c(Cl)c3)Oc3cc2cc(c3O[C@@H]2O[C@H](CO)[C@@H](O)[C@H](O)[C@H]2O[C@H]2C[C@](C)(N)[C@H](O)[C@H](C)O2)Oc2ccc(cc2Cl)[C@H]1O` [vancomycin, reference compound], the “lung inflammation (H&E staining)” value ([10]; day not given) was “some alleviation of this condition”.

From paper PMC5884119 (Journal of medicinal chemistry, 2017)
